Source: paper PMC3640342 (Pharmaceutical research, 2013)
Where “and” joins values, the source holds several entries; their conditions need not be identical. Equal values may be shown once. Read-outs that look alike come from different tables or passages of the source.

How the values were obtained:
[1] = system: PrP^Sc levels in ScN2a-cl3 cells; assay: cells; assay type: cell-based, mouse
[2] = Solubility at pH 2, pH 7.4 and in FaSSIF; assay type: physicochemical; conditions: pH 7.4 (phosphate) buffer, room temperature overnight
Media solubility = assay type: physicochemical; conditions: media used in the cell-based assays, 10% FBS
mouse liver microsomes = assay: Hepatic microsomal stability, mouse; assay type: in vitro ADME; conditions: 1 μM
Outline: (§1)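 Liver microsomes from mouse, rat or human (~0.5 mg/mL final) were incubated at 37°C with test compound at 1 μM final (0.6% ACN, 0.01% DMSO) in PBS pH 7.4 ± 0.05% PS80, with 1 mM NADPH or PBS.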

rat liver microsomes = assay: Hepatic microsomal stability, rat; assay type: in vitro ADME; conditions: 1 μM
Outline: as §1

human liver microsomes [3] = assay: Hepatic microsomal stability, human; assay type: in vitro ADME; conditions: 1 μM
Outline: as §1

[4] = Single-dose IV PK at 1 mg/kg; assay type: in vivo, FVB mice; conditions: IV 1 mg/kg, plasma
Outline: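 Female FVB mice (~25 g) received 1 mg/kg by tail-vein injection in 10% DMSO in PEG400/water (1:1), 10% DMSO, or 10% ethanol in PEG400/water (1:1). Two mice per time point were killed by CO2 at 5 min and 0.25, 0.5, 1, 2, 4 and 6 h, and heparinized plasma was collected. After protein precipitation, samples were assayed by LC/MS/MS, and parameters came from noncompartmental sparse-sampling analysis.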

[5] = Single-dose oral gavage PK at 10 mg/kg; assay type: in vivo, FVB mice; conditions: for AUClast / Cmax: mean ± SD, n = 2
Outline: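 Female FVB mice (~25 g) were dosed at 10 mg/kg by oral gavage in 20% propylene glycol, 5% ethanol, 5% labrosol and 70% PEG400. Two mice per time point were killed by CO2 at 0.25, 0.5, 1, 2, 4, 6 and 24 h. Heparinized plasma and brain (diluted five-fold in water, homogenized) were assayed by LC/MS/MS.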

mouse plasma = conditions: 1 μM
human plasma = conditions: human plasma, 1 μM
[6] = mouse brain homogenate, 1 μM, corrected for dilution
[7] = cell-culture media with 10% FBS, 1 μM
[8] = system: human, mouse, rat, and dog liver microsomes; conditions: 10 μM, LC/MS/MS
human liver microsomes [9] = conditions: for Measured Conc.: 60 min
CYP2C19 [10] = target: CYP2C19 (Homo sapiens, UniProt P33261); conditions: NADPH + N-3-B
CYP2C19 (Homo sapiens, UniProt P33261), sequence (P33261 whole entry): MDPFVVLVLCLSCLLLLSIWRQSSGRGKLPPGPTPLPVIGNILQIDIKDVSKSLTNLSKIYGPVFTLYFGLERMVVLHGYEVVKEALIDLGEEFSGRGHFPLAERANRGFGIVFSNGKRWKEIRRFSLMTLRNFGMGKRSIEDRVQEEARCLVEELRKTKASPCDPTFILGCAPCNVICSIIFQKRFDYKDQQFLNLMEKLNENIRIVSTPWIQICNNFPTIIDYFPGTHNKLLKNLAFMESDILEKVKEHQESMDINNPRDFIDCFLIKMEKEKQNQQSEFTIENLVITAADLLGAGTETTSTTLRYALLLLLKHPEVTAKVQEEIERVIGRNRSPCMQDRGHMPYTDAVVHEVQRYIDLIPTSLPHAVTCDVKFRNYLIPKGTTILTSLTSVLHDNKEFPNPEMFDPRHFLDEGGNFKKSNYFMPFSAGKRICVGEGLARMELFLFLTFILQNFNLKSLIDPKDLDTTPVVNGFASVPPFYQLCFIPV

CYP2C19 [11] = conditions: NADPH + N-3-B
CYP2D6 = CYP2D6 (Homo sapiens, UniProt P10635); assay: CYP phenotyping in human liver microsomes, quinidine; conditions: NADPH + Quinidine
CYP2D6, sequence (P10635 whole entry): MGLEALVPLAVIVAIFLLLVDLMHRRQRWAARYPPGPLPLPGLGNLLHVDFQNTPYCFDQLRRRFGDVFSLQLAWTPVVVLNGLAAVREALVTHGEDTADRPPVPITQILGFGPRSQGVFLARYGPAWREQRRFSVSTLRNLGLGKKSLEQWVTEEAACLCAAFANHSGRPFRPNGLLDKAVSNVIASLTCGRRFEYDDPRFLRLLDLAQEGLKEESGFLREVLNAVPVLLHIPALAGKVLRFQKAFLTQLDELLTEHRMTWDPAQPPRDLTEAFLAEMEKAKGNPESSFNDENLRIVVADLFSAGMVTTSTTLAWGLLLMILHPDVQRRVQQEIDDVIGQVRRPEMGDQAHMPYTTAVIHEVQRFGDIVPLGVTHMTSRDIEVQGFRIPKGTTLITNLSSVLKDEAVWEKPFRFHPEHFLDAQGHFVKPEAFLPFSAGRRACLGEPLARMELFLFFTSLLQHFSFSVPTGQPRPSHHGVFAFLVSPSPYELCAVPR

CYP1A2 = target: T1, CYP1A2 (Homo sapiens, UniProt P05177); assay: CYP phenotyping in human liver microsomes, furafylline; conditions: NADPH + Furafylline
T1 sequence (P05177 1-516): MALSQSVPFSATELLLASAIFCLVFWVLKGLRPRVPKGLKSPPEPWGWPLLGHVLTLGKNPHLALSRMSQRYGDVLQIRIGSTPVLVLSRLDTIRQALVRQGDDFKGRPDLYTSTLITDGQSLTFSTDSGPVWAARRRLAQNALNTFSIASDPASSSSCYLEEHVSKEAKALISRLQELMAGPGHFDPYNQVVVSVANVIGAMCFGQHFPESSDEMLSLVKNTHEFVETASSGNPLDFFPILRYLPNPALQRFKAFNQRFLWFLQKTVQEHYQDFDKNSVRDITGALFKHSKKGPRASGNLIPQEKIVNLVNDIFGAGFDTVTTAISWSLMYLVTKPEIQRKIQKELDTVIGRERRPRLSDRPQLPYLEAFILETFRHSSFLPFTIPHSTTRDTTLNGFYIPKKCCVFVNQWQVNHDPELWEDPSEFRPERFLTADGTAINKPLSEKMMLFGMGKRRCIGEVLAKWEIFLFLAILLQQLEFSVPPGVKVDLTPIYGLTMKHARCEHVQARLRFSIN

CYP3A4 = CYP3A4 (Homo sapiens, UniProt P08684); assay: CYP phenotyping in human liver microsomes, ketoconazole; conditions: NADPH + Ketoconazole
CYP3A4, sequence (P08684 whole entry): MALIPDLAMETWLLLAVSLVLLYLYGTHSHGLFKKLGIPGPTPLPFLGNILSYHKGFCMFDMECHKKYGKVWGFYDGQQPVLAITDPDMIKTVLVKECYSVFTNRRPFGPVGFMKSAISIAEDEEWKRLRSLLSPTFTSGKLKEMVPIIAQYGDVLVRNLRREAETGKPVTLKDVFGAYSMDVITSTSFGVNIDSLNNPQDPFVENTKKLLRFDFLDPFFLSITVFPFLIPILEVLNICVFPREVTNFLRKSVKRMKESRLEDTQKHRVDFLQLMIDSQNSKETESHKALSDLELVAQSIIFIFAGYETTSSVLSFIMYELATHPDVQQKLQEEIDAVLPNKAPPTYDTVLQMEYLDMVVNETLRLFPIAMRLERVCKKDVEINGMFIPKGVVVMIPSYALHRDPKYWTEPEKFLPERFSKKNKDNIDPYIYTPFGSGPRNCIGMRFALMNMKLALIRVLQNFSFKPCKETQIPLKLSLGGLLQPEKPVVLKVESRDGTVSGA

CYP2C9 = CYP2C9 (Homo sapiens, UniProt P11712); assay: CYP phenotyping in human liver microsomes, sulfaphenazole; conditions: NADPH + Sulphaphenazol
CYP2C9, sequence (P11712 whole entry): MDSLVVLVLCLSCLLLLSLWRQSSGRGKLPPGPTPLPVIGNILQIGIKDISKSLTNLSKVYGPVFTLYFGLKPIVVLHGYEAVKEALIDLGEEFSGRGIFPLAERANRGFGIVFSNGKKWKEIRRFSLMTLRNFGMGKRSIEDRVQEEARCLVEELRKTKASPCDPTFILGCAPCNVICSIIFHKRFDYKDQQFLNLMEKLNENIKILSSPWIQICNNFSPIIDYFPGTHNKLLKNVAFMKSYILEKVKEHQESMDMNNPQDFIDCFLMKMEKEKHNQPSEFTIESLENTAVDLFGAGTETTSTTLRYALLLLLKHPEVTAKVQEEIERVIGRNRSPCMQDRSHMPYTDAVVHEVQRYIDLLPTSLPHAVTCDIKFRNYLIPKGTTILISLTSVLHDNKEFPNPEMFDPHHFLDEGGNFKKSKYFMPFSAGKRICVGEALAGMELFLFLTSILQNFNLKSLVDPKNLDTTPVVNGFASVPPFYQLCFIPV

[12] = irreversible incubation condition, maximum metabolism, NADPH/No Inhibitor
[13] = reversible incubation condition, maximum metabolism, NADPH/No Inhibitor
[14] = reversible incubation condition, 1 μM, 60 min

Cc1ccc(Nc2nc(-c3ccc(-c4ccccc4)cc3)cs2)nc1 [IND24]
EC50 [1]: 1270 nM | EC50 ([1]; read-out: EC50, unbound compound): 325 nM | Solubility pH 7.4 [2]: <1 μM | Solubility Media (Media solubility): >250 µM | % remaining after a 60-min incubation (mouse liver microsomes): 89% | t1/2 (mouse liver microsomes; NADPH): > 1 h | % remaining after a 60-min incubation (rat liver microsomes): 90% | t1/2 (rat liver microsomes; NADPH): > 1 h | % remaining after a 60-min incubation (human liver microsomes [3]): 105% | t1/2 (human liver microsomes [3]; NADPH): > 1 h | tmax [4]: 4.98 min | CL ([4]; female FVB mice): 15.3 mL/min/kg | Vss ([4]; female FVB mice): 2.46 L/kg | AUClast ([4]; mean ± SD, n = 2): 2.78 ± 1.09 µM·h | Cmax ([4]; mean ± SD, n = 2): 2490 ± 2650 nM | t1/2 ([4]; 1 mg/kg): 2.16 h | %F (absolute oral bioavailability) ([5]; PO 10 mg/kg vs IV 1 mg/kg, plasma): 40% and 40.3% | tmax ([5]; PO 10 mg/kg, brain): 4 h | AUClast ([5]; PO 10 mg/kg, brain): 29.1 ± 1.24 µM·h | Cmax ([5]; PO 10 mg/kg, brain): 2450 ± 740 nM | t1/2 ([5]; PO 10 mg/kg, plasma): 4.65 h | tmax ([5]; PO 10 mg/kg, plasma): 2 h | AUClast ([5]; PO 10 mg/kg, plasma): 11.2 ± 1.31 µM·h | Cmax ([5]; PO 10 mg/kg, plasma): 1660 ± 110 nM | Unbound (%) (mouse plasma): 6.6% and 6.63±1.55% | Unbound (%) (human plasma): 4.9% and 4.91±1.03% | Unbound (%) [6]: 8% and 8.20±0.35% | Unbound (%) [7]: 26% and 25.7±4.93% | Metabolites observed [8]: metabolites M1–M3 and M5 were observed in all of the microsomal assays while M4 was only observed in the dog liver microsomal incubation | Metabolism in HLM incubations (human liver microsomes [9]; 1 μM, human liver microsomes): very little metabolism | Disappearance % (human liver microsomes [9]; [12]): 0 (−18) % | Disappearance % Δ (human liver microsomes [9]; [12]): 0% | Measured Conc. (human liver microsomes [9]; irreversible incubation condition, maximum metabolism, NADPH/No Inhibitor, 1 μM): 0.733 µM | Measured Conc. (human liver microsomes [9]; irreversible incubation condition, negative control, No NADPH/No Inhibitor, 1 μM): 0.622 µM | Disappearance % (human liver microsomes [9]; [13]): 0% | Disappearance % Δ (human liver microsomes [9]; [13]): 0% | Measured Conc. (human liver microsomes [9]; reversible incubation condition, maximum metabolism, NADPH/No Inhibitor, 1 μM): 0.655 µM | Disappearance % (human liver microsomes [9]; reversible incubation condition, negative control, No NADPH/No Inhibitor): 0% | Measured Conc. (human liver microsomes [9]; reversible incubation condition, negative control, No NADPH/No Inhibitor, 1 μM): 0.654 µM | CYP? (involvement of CYP2C19) (CYP2C19 [10]): Unlikely (unlikely for values <5) | Disappearance % Δ (CYP2C19 [10]): 0 (−18) % | Disappearance % (CYP2C19 [11]): 18% | Measured Conc. (CYP2C19 [11]; [14]): 0.537 µM | CYP? (involvement of CYP2D6) (CYP2D6): Unlikely (unlikely for values <5) | Disappearance % (CYP2D6): 15% | Disappearance % Δ (CYP2D6): 0 (−15) % | Measured Conc. (CYP2D6; [14]): 0.555 µM | Disappearance % (CYP1A2): 0 (−23) % | Disappearance % Δ (CYP1A2): 0% | Measured Conc. (CYP1A2; irreversible incubation condition, 1 μM, 60 min): 0.766 µM | CYP? (involvement of CYP3A4) (CYP3A4): Unlikely (unlikely for values <5) | Disappearance % (CYP3A4): 15% | Disappearance % Δ (CYP3A4): 0 (−15) % | Measured Conc. (CYP3A4; [14]): 0.557 µM | CYP? (involvement of CYP2C9) (CYP2C9): Unlikely (unlikely for values <5) | Disappearance % (CYP2C9): 14% | Disappearance % Δ (CYP2C9): 0 (−14) % | Measured Conc. (CYP2C9; [14]): 0.566 µM
